# Reference: paper PMC11052883 (Clinical Pharmacokinetics, 2024)
# Where “and” joins values, the source holds several entries; their conditions need not be identical. Equal values may be shown once. Square brackets hold non-standard residues; d marks the D form. Peptide text beside a SMILES is read from it. * marks the point of attachment. Dolaproine = CO[C@@H]([C@@H]1CCCN1)[C@@H](C)C(=O)O; Dil = CC[C@H](C)[C@H](NC)[C@@H](CC(=O)O)OC; X1 = C[C@@H](N*)[C@@H](O)c1ccccc1; NMeV = CN[C@H](C(=O)O)C(C)C
# What was measured:
# [1] = tested on: OATP1B3; conditions: in vitro, cited from earlier work
# [2] = tested on: P-glycoprotein (P-gp); conditions: in vitro, cited from earlier work
# [3] = tested on: QTcF interval; conditions: cited from earlier work; for Cmax geometric mean: EV-102, after third dose, cycle 1 day 15, 1.25 mg/kg
# [4] = Population PK: model-predicted exposures by race/ethnicity; type: in vivo, human; conditions: for difference in exposure, lower in Asian patients: cycle 1 AUC0–28d and Cmax, Asian vs non-Asian; for geometric least square mean ratios of Cmax, AUC0–28d and Ctrough lower in Japanese than non-Japanese patients: population PK model-simulated
# [5] = tested on: MRP2; conditions: in vitro, cited from earlier work
# [6] = Population PK analysis of five clinical studies; type: in vivo, human; conditions: enfortumab vedotin 0.5–1.25 mg/kg
# [7] = tested on: plasma proteins; conditions: 3H-MMAE, human plasma; cited from earlier work
# [8] = tested on: cytochrome P450 (CYP) 3A4; conditions: background statement, no reference given; cited from earlier work
# [9] = tested on: plasma proteins; experiment: MMAE protein binding in human plasma; type: in vitro ADME; conditions: used for unbound Cmax
# [10] = tested on: BSEP; conditions: in vitro, clinically relevant concentrations; cited from earlier work
# [11] = tested on: OAT1; conditions: in vitro, cited from earlier work
# [12] = EV-201 clinical PK of ADC, TAb and free MMAE after enfortumab vedotin 1.25 mg/kg; type: in vivo, human; conditions: for AUCd0–14: cycle 1, dose 3, day 15, geometric mean (%CV)
# [13] = tested on: OAT3; conditions: in vitro, cited from earlier work
# [14] = tested on: OCT1; conditions: in vitro, clinically relevant concentrations; cited from earlier work
# [15] = tested on: OCT2; conditions: in vitro, cited from earlier work
# [16] = tested on: QTcF interval; experiment: EV-102 concentration–QTcF analysis; type: in vivo, human; conditions: patients, third dose of enfortumab vedotin 1.25 mg/kg
# [17] = MMAE given as brentuximab vedotin; cited from earlier work
# [18] = Population PK: effect of mild hepatic impairment on model-predicted exposures; type: in vivo, human; conditions: mild hepatic impairment compared with normal hepatic function
# [19] = tested on: CYP3A; conditions: when administered as part of an ADC; cited from earlier work
# [20] = molecular target: human ether-a-go-go–related (hERG) channel (Homo sapiens, UniProt Q12809); experiment: hERG channel inhibition, whole-cell voltage clamp; type: cell-based
# Summary of the method: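 In vitro hERG current by conventional whole-cell voltage clamp, with MMAE (free payload) tested at concentrations up to 100 μM. Half-maximal inhibitory concentration is estimated from the concentration–inhibition data. The comparator is the mean estimated maximum unbound plasma MMAE concentration in patients after a third 1.25 mg/kg dose, using an unbound fraction of 0.32.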
# [21] = tested on: OATP1B1; conditions: in vitro, cited from earlier work
# [22] = tested on: BCRP; conditions: in vitro; cited from earlier work
# [23] = tested on: Nectin-4–expressing malignant solid tumors; experiment: AGS-22M6E-11-1 phase I study; type: in vivo, human; conditions: for median t½: observed concentrations
# Summary of the method: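 First-in-human study in which patients received an intravenous infusion every 3 weeks at 0.6 or 1.2 mg/kg. ADC is measured as antibody carrying any amount of conjugated MMAE. Median half-life is derived from observed ADC concentrations at each dose level. Safety, tolerability and clinical response are assessed per dose cohort.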
# [24] = tested on: locally advanced or metastatic urothelial carcinoma; experiment: EV-201; type: in vivo, human; conditions: upper three ADC Cavg exposure quartiles
# [25] = tested on: mUC and other Nectin-4–expressing malignant solid tumors; experiment: EV-101 phase I dose-escalation; type: in vivo, human
# [26] = Adverse events in pooled enfortumab vedotin 1.25 mg/kg safety group; type: in vivo, human; conditions: for patients with grade 3 or higher TRAEs / patients with serious TRAEs: 1.25 mg/kg safety analysis group; for patients with TRAE grade 3 or higher / patients with serious TRAE: 1.25 mg/kg
# Summary of the method: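 Pooled integrated safety dataset (N = 680) from the clinical development program. Patients received monotherapy at 1.25 mg/kg (maximum 125 mg) as a 30-min IV infusion on days 1, 8 and 15 of each 28-day cycle until progression or unacceptable toxicity. Treatment-emergent and treatment-related AEs, including serious events, were tabulated by subgroups of concomitant inhibitor use.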
# [27] = tested on: locally advanced or metastatic urothelial carcinoma; experiment: EV-301 phase III: exposure–response for overall survival; type: in vivo, human; conditions: enfortumab vedotin range across ADC Cavg quartiles
# [28] = clinically relevant concentrations
# Chain of human ether-a-go-go–related (hERG) channel (Q12809 whole entry): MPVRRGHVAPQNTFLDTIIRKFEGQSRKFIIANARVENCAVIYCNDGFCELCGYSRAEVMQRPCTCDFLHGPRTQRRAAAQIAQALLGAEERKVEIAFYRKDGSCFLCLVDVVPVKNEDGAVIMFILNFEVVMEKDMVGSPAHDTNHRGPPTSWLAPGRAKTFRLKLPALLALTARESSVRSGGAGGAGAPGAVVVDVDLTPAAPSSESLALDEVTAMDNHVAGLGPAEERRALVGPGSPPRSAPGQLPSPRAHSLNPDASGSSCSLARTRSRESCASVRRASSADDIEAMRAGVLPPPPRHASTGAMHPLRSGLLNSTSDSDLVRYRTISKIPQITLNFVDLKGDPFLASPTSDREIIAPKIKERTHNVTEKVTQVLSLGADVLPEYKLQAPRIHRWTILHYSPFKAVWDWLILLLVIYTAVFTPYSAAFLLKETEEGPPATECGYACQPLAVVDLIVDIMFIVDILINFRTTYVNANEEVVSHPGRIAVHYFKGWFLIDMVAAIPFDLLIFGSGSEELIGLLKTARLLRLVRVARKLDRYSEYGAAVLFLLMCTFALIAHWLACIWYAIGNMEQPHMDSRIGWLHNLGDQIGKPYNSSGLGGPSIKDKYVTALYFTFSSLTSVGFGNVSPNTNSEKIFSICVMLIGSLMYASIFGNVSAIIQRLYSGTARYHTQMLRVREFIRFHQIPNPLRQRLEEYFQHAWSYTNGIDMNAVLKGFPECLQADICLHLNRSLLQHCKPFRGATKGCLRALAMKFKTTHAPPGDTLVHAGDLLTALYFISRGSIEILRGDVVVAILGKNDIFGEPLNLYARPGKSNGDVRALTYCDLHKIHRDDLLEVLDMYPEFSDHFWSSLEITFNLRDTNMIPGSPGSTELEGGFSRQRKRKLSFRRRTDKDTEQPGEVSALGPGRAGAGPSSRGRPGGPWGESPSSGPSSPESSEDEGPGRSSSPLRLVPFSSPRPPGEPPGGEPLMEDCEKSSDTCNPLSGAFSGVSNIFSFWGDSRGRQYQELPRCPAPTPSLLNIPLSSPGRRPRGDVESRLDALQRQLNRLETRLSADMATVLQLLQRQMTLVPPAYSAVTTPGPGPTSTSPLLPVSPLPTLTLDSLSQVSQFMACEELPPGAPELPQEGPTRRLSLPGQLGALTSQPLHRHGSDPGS
compound,measurement,setting,value
"CC[C@H](C)[C@@H]([C@@H](CC(=O)N1CCC[C@H]1[C@H](OC)[C@@H](C)C(=O)N[C@H](C)[C@@H](O)c1ccccc1)OC)N(C)C(=O)[C@@H](NC(=O)[C@@H](NC)C(C)C)C(C)C [MMAE, monomethyl auristatin E] (H-[NMeV]V[Dil][Dolaproine]-X1)",inhibitor of OATP1B3,[1]; [28],not an inhibitor
same,substrate of OATP1B3,[1],not a substrate
same,inhibitor of P-gp,[2]; [28],not an inhibitor
same,substrate of P-gp,[2],substrate
same,Cmax geometric mean,[3],3.94 ng/mL
same,"Predicted dQTcF interval (population mean change in QTcF), mean (SE in table)","[3]; at geometric mean Cmax, 1.25 mg/kg",-3.14 ms
same,"difference in exposure, lower in Asian patients",[4],< 11%
same,"geometric least square mean ratios of Cmax, AUC0–28d and Ctrough lower in Japanese than non-Japanese patients",[4],2.7–11.6%
same,inhibitor of MRP2,[5]; [28],not an inhibitor
same,substrate of MRP2,[5],not a substrate
same,mean clearance,[6],2.11 L/h
same,bound to plasma proteins,[7],67.9–82.2%
same,metabolizing enzyme,[8],primarily metabolized by cytochrome P450 (CYP) 3A4
same,unbound fraction,[9],0.32
same,inhibitor of BSEP,[10],not an inhibitor
same,inhibitor of OAT1,[11]; [28],not an inhibitor
same,substrate of OAT1,[11],not a substrate
same,Mean Cmax,"[12]; across cycles 1 and 2, enfortumab vedotin 1.25 mg/kg",2.4 to 3.9 ng/mL
same,time to peak concentration,[12]; after dosing of enfortumab vedotin 1.25 mg/kg,2 to 3 days
same,Cmax lower than that of ADC,[12]; enfortumab vedotin 1.25 mg/kg,more than 1000 fold
same,inhibitor of OAT3,[13]; [28],not an inhibitor
same,substrate of OAT3,[13],not a substrate
same,inhibitor of OCT1,[14],not an inhibitor
same,inhibitor of OCT2,[15]; [28],not an inhibitor
same,substrate of OCT2,[15],not a substrate
same,mean estimate of maximum unbound MMAE concentration,[16],0.002 μM and 1.26 ng/mL
same,share of excreted MMAE that was excreted in feces,[17],approximately 72%
same,total MMAE administered excreted in feces and urine,[17],approximately 24%
same,increase in AUC0–28d,[18],37%
same,increase in Cmax,[18],31%
same,inhibitor or inducer of CYP3A,[19],neither an inhibitor nor an inducer
same,IC50 estimate relative to mean maximum unbound MMAE concentration,[20]; 100 μM vs 0.002 μM,"approximately 50,000 fold"
same,IC50,"[20]; read-out: half maximal inhibitory concentration, concentrations up to 100 μM",> 100 µM
same,inhibitor of OATP1B1,[21]; [28],not an inhibitor
same,substrate of OATP1B1,[21],not a substrate
same,substrate of BCRP,[22],not a substrate
Enfortumab vedotin: fully human anti–Nectin-4 IgG1 kappa monoclonal antibody conjugated to MMAE via a protease-cleavable maleimidocaproyl valine–citrulline linker,QT prolongation,"[3]; EV-102, 1.0 or 1.25 mg/kg",No clinically meaningful QT prolongation was observed
same,"slope estimate, dQTcF vs concentration","[3]; EV-102, 1.0 or 1.25 mg/kg",0.539 ms/(μg/mL)
same,Cmax geometric mean,[3],20100 ng/mL
same,"difference in exposure, lower in Asian patients",[4],< 11%
same,"geometric least square mean ratios of Cmax, AUC0–28d and Ctrough lower in Japanese than non-Japanese patients",[4],2.7–11.6%
same,mean clearance,[6],0.11 L/h
same,AUCd0–14,[12]; listed as ADC,34.7 µg·days/mL
same,clinical response,[23]; 0.6 mg/kg and 1.2 mg/kg every 3 weeks,clinical response was not observed
same,median t½,[23]; 1.2 mg/kg intravenous dose,57.4 h
same,median t½,[23]; 0.6-mg/kg dose,39.6 h
same,ORR (complete and partial responses),[24],55–64%
same,maximum tolerated dose,"[25]; EV-101, 0.5–1.25 mg/kg",not identified
same,confirmed objective response rate [ORR],"[25]; EV-101, 1.25-mg/kg dose level",42.9%
same,patients with grade 3 or higher TRAEs,[26]; mild CYP3A inhibitors,51.1%
same,patients with serious TRAEs,[26]; mild CYP3A inhibitors,20.7%
same,patients with grade 3 or higher TRAEs,[26]; moderate CYP3A inhibitors,61.8%
same,patients with serious TRAEs,[26]; moderate CYP3A inhibitors,28.7%
same,patients with grade 3 or higher TRAEs,[26]; not receiving CYP3A inhibitors,41.5%
same,patients with serious TRAEs,[26]; not receiving CYP3A inhibitors,14.4%
same,patients with TRAE grade 3 or higher,[26]; not receiving P-gp inhibitors,33.3%
same,patients with serious TRAE,[26]; not receiving P-gp inhibitors,10.0%
same,patients with TRAE grade 3 or higher,[26]; receiving P-gp inhibitors,56.8%
same,patients with serious TRAE,[26]; receiving P-gp inhibitors,24.3%
same,median OS,[27],11.0–15.2 months
"TAb: analyte: fully conjugated, partially conjugated, and unconjugated antibody after enfortumab vedotin administration",geometric mean ratio (GMR) of accumulation,[12]; after repeat enfortumab vedotin dosing,1.1
same,AUCd0–14,[12],98.1 µg·days/mL
same,"average Ctrough, TAb relative to ADC",[12]; end of cycle 1,approximately 5.5 fold
